Results taken from ChEMBL document CHEMBL5338774, “Quinazoline-2-Carboxamides as Selective PET Radiotracers for Matrix Metalloproteinase-13 Imaging in Atherosclerosis” (J Med Chem, 2023).

Experiments:
[1] = target: 72 kDa type IV collagenase (Homo sapiens, UniProt P08253); assay: Inhibition of human recombinant MMP-2 incubated for 30 mins by fluorescence based analysis
Stromelysin-2 = Stromelysin-2 (Homo sapiens, UniProt P09238); assay: Inhibition of human recombinant MMP-10 using […]-Pro-Lys-Pro-Val-Glu-Nval-Trp-Arg-Lys(Dnp)-NH2 as substrate preincubated for 30 mins followed by substrate addition by fluorescence based analysis
Neutrophil collagenase = Neutrophil collagenase (Homo sapiens, UniProt P22894); assay: Inhibition of human recombinant MMP-8 incubated for 30 mins by fluorescence based analysis
Collagenase 3 = Collagenase 3 (Homo sapiens, UniProt P45452); assay: Inhibition of human recombinant MMP-13 using Mca-Lys-Pro-Leu-GlyLeu-Dpa-Ala-Arg-NH2 as substrate preincubated for 30 mins followed by substrate addition by fluorescence based analysis
[2] = target: Matrix metalloproteinase-9 (Homo sapiens, UniProt P14780); assay: Inhibition of human recombinant MMP-9 incubated for 30 mins by fluorescence based analysis
Interstitial collagenase = target: T1, Interstitial collagenase (Homo sapiens, UniProt P03956); assay: Inhibition of human recombinant MMP-1 incubated for 30 mins by fluorescence based analysis
T1 sequence (P03956 whole entry): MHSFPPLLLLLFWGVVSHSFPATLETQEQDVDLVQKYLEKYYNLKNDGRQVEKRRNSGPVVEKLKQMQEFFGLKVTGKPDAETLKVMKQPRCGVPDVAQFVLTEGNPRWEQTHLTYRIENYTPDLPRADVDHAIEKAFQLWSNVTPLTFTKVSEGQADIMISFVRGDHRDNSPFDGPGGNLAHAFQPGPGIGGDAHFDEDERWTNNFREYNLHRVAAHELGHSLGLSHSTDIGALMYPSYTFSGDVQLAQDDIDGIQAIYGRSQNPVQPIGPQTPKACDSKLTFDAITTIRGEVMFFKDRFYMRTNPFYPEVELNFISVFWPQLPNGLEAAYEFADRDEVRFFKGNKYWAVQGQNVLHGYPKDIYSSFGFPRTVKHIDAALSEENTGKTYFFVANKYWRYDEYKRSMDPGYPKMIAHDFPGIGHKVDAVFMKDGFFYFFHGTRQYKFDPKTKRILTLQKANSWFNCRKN

[3] = Drug distribution in western atherogenic diet fed ApoE-/- mouse aortic plaques at […], iv administered as bolus injection measured for 30 mins by Oil Red O staining based autoradiography; type: ADME, organism-based, Aorta; conditions: in vivo, 0.5 h
Method in brief: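 Male ApoE-/- mice were fed a western atherogenic diet from 8 weeks of age for 13-16 weeks. Radiotracer (~7.5 MBq) was given IV by tail-vein bolus over 30 s. Blocking: unlabelled tracer analogue (2.5 mg/kg; DMA/propylene glycol/PEG400/water) or WAY170523 (7.5 mg/kg; DMSO/PEG400/water), both IV 15 min before. At 30 min, perfused aortae were exposed to a phosphor screen for 10 half-lives (%ID·mm⁻²), with ORO staining.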

[4] = Drug distribution in western atherogenic diet fed ApoE-/- mouse intestine at […], iv administered as bolus injection measured for 30 mins by gamma counter analysis; type: ADME, organism-based; conditions: in vivo, 0.5 h
Method in brief: (§1)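 Diet-fed male ApoE-/- mice (39 ± 5 g, n = 4-6) under 2% isoflurane received radiotracer (~7.5 MBq, 100-200 µL) IV by tail-vein bolus over 30 s. After 30 min, blood was taken by cardiac puncture, then PBS/formalin perfusion and organ dissection. Uptake is decay-corrected %ID normalized to tissue mass (%ID/g).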

[5] = Stability in western atherogenic diet fed ApoE-/- mouse plasma assessed as intact compound level at ~75 MBq, iv administered as bolus injection and measured after 30 mins by gamma counter analysis; type: ADME, organism-based; conditions: read-out: Stability
Method in brief: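 Blood was drawn by cardiac puncture into K₂EDTA tubes 30 min after IV radiotracer in diet-fed ApoE-/- mice. Optional IV pretreatment 15 min before: unlabelled analogue 2.5 mg/kg or WAY170523 7.5 mg/kg. Pooled protein-free plasma was spiked with standard and run on radio-HPLC (C18, ammonium formate/ACN). Fractions were collected each minute and gamma-counted to give the parent fraction.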

[6] = Drug distribution in western atherogenic diet fed ApoE-/- mouse myocardium assessed as myocardial retention at […], iv administered as bolus injection measured for 60 mins by PET analysis; type: ADME, organism-based; conditions: in vivo, 1 h
Method in brief: (§2)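 A 10 min transmission scan preceded tail-vein IV bolus of radiotracer (~7.5 MBq, over 30 s) in diet-fed ApoE-/- mice. Dynamic whole-body PET ran for 60 min (4×15 s, 4×1 min, 11×5 min frames), corrected for attenuation and scatter, 3D-OSEM/MAP reconstruction. Volumetric organ ROIs gave %ID·cc⁻¹ time-activity curves; n = 2 per group.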

[7] = Stability of compound in 10% EtOH/saline assessed as compound degradation measured upto 75 mins by analytical radio-HPLC analysis; type: physicochemical; conditions: buffer, 1.25 h
Method in brief: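 Radiotracer formulated in 10% EtOH/0.9% saline was held at room temperature up to 75 min. Samples were analysed by analytical radio-HPLC (C18, 0.1 M ammonium formate/ACN gradient, 1 mL·min⁻¹).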

[8] = Drug distribution in western atherogenic diet fed ApoE-/- mouse lung at […], iv administered as bolus injection measured for 30 mins by gamma counter analysis; type: ADME, organism-based; conditions: in vivo, 0.5 h; method in brief: as §1
[9] = Drug distribution in western atherogenic diet fed ApoE-/- mouse fat tissue at […], iv administered as bolus injection measured for 30 mins by gamma counter analysis; type: ADME, organism-based, Adipose tissue; conditions: in vivo, 0.5 h; method in brief: as §1
[10] = Drug distribution in western atherogenic diet fed ApoE-/- mouse blood assessed as compound remaining at […], iv administered as bolus injection measured for 30 mins by gamma counter analysis; type: ADME, organism-based; conditions: in vivo, 0.5 h; method in brief: as §1
[11] = Drug distribution in western atherogenic diet fed ApoE-/- mouse myocardium assessed as compound remaining at […], iv administered as bolus injection measured for 30 mins by gamma counter analysis; type: ADME, organism-based; conditions: in vivo, 0.5 h; method in brief: as §1
[12] = Tmax in western atherogenic diet fed ApoE-/- mouse blood at […], iv administered as bolus injection measured for 60 mins by PET analysis; type: ADME, organism-based; conditions: in vivo, 1 h; method in brief: as §2
[13] = Drug distribution in western atherogenic diet fed ApoE-/- mouse kidney at […], iv administered as bolus injection measured for 60 mins by PET analysis; type: ADME, organism-based; conditions: in vivo, 1 h; method in brief: as §2
[14] = Octanol/PBS distribution coefficient, logD of compound at pH 7.4 incubated for 10 mins under shaking condition by gamma counter analysis; type: physicochemical
Method in brief: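 Radiotracer partitioning between 1-octanol and 1× PBS at pH 7.4. Mean ± standard error of two independent experiments, each in quadruplicate.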

[15] = Drug distribution in western atherogenic diet fed ApoE-/- mouse bone at […], iv administered as bolus injection measured for 30 mins by gamma counter analysis; type: ADME, organism-based, Bone element; conditions: in vivo, 0.5 h; method in brief: as §1
[16] = Drug distribution in western atherogenic diet fed ApoE-/- mouse brain at […], iv administered as bolus injection measured for 30 mins by gamma counter analysis; type: ADME, organism-based; conditions: in vivo, 0.5 h; method in brief: as §1
[17] = Drug distribution in western atherogenic diet fed ApoE-/- mouse muscle tissue at […], iv administered as bolus injection measured for 30 mins by gamma counter analysis; type: ADME, organism-based; conditions: in vivo, 0.5 h; method in brief: as §1
[18] = Drug distribution in western atherogenic diet fed ApoE-/- mouse kidney at […], iv administered as bolus injection measured for 30 mins by gamma counter analysis; type: ADME, organism-based; conditions: in vivo, 0.5 h; method in brief: as §1
[19] = Drug distribution in western atherogenic diet fed ApoE-/- mouse pancreas at […], iv administered as bolus injection measured for 30 mins by gamma counter analysis; type: ADME, organism-based; conditions: in vivo, 0.5 h; method in brief: as §1
[20] = Drug distribution in western atherogenic diet fed ApoE-/- mouse stomach at […], iv administered as bolus injection measured for 30 mins by gamma counter analysis; type: ADME, organism-based; conditions: in vivo, 0.5 h; method in brief: as §1
[21] = Drug distribution in western atherogenic diet fed ApoE-/- mouse spleen at […], iv administered as bolus injection measured for 30 mins by gamma counter analysis; type: ADME, organism-based; conditions: in vivo, 0.5 h; method in brief: as §1
[22] = Drug distribution in western atherogenic diet fed ApoE-/- mouse liver at […], iv administered as bolus injection measured for 60 mins by PET analysis; type: ADME, organism-based; conditions: in vivo, 1 h; method in brief: as §2

Sequence of 72 kDa type IV collagenase (P08253 whole entry): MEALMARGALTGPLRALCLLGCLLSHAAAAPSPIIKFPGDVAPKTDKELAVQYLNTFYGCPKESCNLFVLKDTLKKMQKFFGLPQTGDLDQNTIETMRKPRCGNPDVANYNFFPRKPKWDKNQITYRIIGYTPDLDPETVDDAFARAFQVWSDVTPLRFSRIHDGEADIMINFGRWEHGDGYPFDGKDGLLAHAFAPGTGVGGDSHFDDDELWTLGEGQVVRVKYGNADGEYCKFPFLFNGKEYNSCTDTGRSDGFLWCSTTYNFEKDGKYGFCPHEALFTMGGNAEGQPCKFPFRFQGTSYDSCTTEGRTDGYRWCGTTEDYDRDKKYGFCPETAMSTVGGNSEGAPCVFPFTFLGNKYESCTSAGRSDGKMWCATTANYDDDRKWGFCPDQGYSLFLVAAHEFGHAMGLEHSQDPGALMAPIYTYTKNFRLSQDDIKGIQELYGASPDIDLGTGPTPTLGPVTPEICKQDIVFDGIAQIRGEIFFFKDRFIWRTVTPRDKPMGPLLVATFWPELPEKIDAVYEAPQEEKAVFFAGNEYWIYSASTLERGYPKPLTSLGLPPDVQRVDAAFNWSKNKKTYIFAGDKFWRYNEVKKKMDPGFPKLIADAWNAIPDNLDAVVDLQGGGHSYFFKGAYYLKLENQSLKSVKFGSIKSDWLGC
Sequence of Stromelysin-2 (P09238 whole entry): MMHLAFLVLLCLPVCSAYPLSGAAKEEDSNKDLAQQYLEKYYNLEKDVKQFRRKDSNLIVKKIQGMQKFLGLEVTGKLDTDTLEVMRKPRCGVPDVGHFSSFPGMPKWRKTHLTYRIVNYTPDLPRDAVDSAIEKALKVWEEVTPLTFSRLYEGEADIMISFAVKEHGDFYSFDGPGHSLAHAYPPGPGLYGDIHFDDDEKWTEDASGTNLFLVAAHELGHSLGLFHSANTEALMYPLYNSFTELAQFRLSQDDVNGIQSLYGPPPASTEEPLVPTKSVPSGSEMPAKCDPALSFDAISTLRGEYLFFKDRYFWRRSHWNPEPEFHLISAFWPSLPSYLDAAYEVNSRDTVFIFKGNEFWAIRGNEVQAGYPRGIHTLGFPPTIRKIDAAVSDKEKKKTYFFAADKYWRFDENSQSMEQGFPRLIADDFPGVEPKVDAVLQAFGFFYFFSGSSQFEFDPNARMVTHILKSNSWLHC
Sequence of Matrix metalloproteinase-9 (P14780 whole entry): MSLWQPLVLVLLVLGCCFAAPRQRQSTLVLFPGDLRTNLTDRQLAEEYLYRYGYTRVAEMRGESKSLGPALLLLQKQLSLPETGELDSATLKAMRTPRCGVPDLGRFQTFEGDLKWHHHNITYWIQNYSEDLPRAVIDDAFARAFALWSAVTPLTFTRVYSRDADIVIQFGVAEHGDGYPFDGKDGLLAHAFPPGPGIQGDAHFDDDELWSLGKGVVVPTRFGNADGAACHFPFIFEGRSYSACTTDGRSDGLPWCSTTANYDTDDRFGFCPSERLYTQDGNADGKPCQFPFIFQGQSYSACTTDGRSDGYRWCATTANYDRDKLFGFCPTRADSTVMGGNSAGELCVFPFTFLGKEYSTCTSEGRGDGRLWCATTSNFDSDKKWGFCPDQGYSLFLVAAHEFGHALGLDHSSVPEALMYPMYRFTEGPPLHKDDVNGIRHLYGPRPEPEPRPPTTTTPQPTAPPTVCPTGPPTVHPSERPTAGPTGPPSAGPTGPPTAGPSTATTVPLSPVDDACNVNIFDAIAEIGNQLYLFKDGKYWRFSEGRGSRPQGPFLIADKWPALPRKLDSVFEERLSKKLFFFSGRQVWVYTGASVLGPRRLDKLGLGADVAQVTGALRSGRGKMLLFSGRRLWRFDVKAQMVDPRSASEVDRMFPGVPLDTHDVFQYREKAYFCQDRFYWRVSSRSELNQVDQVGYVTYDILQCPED
Sequence of Neutrophil collagenase (P22894 whole entry): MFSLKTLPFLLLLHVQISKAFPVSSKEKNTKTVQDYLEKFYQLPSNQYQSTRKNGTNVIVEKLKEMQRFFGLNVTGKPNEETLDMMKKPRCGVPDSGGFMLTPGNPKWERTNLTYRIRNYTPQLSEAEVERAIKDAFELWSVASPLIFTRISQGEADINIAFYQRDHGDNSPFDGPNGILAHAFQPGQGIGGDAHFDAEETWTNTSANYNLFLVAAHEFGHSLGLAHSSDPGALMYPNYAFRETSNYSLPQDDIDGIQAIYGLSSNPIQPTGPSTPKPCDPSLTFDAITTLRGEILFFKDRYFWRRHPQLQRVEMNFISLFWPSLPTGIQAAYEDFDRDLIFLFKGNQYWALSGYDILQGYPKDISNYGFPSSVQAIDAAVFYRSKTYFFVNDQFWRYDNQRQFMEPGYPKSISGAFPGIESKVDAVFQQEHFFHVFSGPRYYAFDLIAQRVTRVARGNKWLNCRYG

Row | Structure (SMILES) | IC50 [1] [nM] | IC50 (Stromelysin-2) [nM] | IC50 (Neutrophil collagenase) [nM] | IC50 (Collagenase 3) [nM] | IC50 [2] [nM] | IC50 (Interstitial collagenase) [nM] | further results
1 | COc1cccc(CNC(=O)c2nc3ccc(F)c(OCCc4ccc(C(=O)O)cc4)c3c(=O)[nH]2)c1 | > 10000 | 3200 | 2400 | 1.3 | > 10000 | > 10000 | 
2 | Cc1cc(CNC(=O)c2nc3ccc(F)c(OCCc4ccc(C(=O)O)cc4)c3c(=O)[nH]2)ccc1F | > 10000 | 2500 | 1700 | 1.2 | > 10000 | > 10000 | 
3 | COc1ccc(CNC(=O)c2nc3ccc(F)c(OCCc4ccc(C(=O)O)cc4)c3c(=O)[nH]2)cc1 | > 10000 | 2700 | 1400 | 2.9 | > 10000 | > 10000 | 
4 | Cc1cc(CNC(=O)c2nc3ccc(F)c(OCCF)c3c(=O)[nH]2)ccc1F | > 10000 | 3100 | 1200 | 16 | > 10000 | > 10000 | 
5 | O=C(O)c1ccc(CCOc2c(F)ccc3nc(C(=O)NCc4cccc(O)c4)[nH]c(=O)c23)cc1 | > 10000 | 2800 | 2100 | 1.3 | > 10000 | > 10000 | 
6 | Cc1cc(CNC(=O)c2nc3ccc(F)c(F)c3c(=O)[nH]2)ccc1F |  |  |  | 106 |  |  | 
7 | Cc1cc(CNC(=O)c2cc(C(=O)NCc3ccc(OCCF)cc3)ncn2)ccc1F |  |  |  | 52 |  |  | 
8 | COc1ccc(CNC(=O)c2nc3ccc(F)c(F)c3c(=O)[nH]2)cc1 |  |  |  | 313 |  |  | 
9 | COc1cccc(CNC(=O)c2nc3ccc(F)c(F)c3c(=O)[nH]2)c1 |  |  |  | 118 |  |  | 
10 | Cc1cc(CNC(=O)c2nc3ccc(F)c(OCCc4ccc(O)cc4)c3c(=O)[nH]2)ccc1F | > 10000 | 6900 | 2200 | 12 | > 10000 | > 10000 | 
11 | COc1ccc(CNC(=O)c2nc3ccc(F)c(OCCc4ccc(O)cc4)c3c(=O)[nH]2)cc1 | > 10000 | 6800 | 1500 | 48 | > 10000 | > 10000 | 
12 | COc1ccc(CCOc2c(F)ccc3nc(C(=O)NCc4ccc(OC)cc4)[nH]c(=O)c23)cc1 |  |  |  | 113 |  |  | 
13 | O=C(NCc1cccc(O)c1)c1nc2ccc(F)c(F)c2c(=O)[nH]1 |  |  |  | 149 |  |  | 
14 | COc1ccc(CCOc2c(F)ccc3nc(C(=O)NCc4ccc(F)c(C)c4)[nH]c(=O)c23)cc1 | > 10000 | 9100 | 780 | 24 | > 10000 | > 10000 | 
15 | Cc1cc(CNC(=O)c2nc3ccc(F)c(OCCc4ccc(O[11CH3])cc4)c3c(=O)[nH]2)ccc1F |  |  |  |  |  |  | Drug uptake [3]: 129.8 %ID.m^-2; Drug uptake [4]: < 7 % ID/g; remaining at 0.5 h [5]: 70%; Drug uptake [6]: < 0.5 %ID/cc; Stability [7]: Stable; Drug uptake [8]: ~ 2 % ID/g; Drug uptake [9]: ~ 2 % ID/g; Drug uptake [10]: 1.83 % ID/g; Drug uptake [11]: ~ 1 % ID/g; Tmax [12]: 37.5 s; Drug uptake [13]: 7.4 %ID/cc; logD at 10 min [14]: 3.76; Drug uptake [15]: ~ 2 % ID/g; Drug uptake [16]: ~ 2 % ID/g; Drug uptake [17]: ~ 2 % ID/g; Drug uptake [18]: < 7 % ID/g; Drug uptake [19]: 3.27 % ID/g; Drug uptake [20]: ~ 2 % ID/g; Drug uptake [21]: ~ 2 % ID/g; Drug uptake [22]: 9.3 %ID/cc
16 | COc1ccc(CNC(=O)c2nc3ccc(F)c(OCCF)c3c(=O)[nH]2)cc1 |  |  |  | 127 |  |  | 
17 | Cc1cc(CNC(=O)c2cc(C(=O)NCc3ccc(OCC[18F])cc3)ncn2)ccc1F |  |  |  |  |  |  | Drug uptake [6]: ~ 5 %ID/cc; Drug uptake [22]: ~ 12 %ID/cc
